Laboratory results from ChEMBL document CHEMBL4130487, “A pentanoic acid derivative targeting matrix metalloproteinase-2 (MMP-2) induces apoptosis in a chronic myeloid leukemia cell line” (Eur J Med Chem, 2017).

What was measured:
[1] = tested on: K562; experiment: Anti-invasive activity against human K562 cells assessed as at 2.5 uM after 24 hrs by CyQuantGR dye based fluorimetric QCM EC matrix assay relative to control; assay type: functional; details: K562, 24 h
Method in brief: (§1)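 K562 cells (1X10^6 cells/ml) starved overnight in FBS-free medium, then placed in inserts in FBS-free medium with 5% BSA, with 5% FBS medium below as chemoattractant. Treated at 2.5, 5 and 10 μM in triplicate for 24 h alongside an untreated control. Invaded cells were detached, stained with CyQuantGR and read by fluorescence (ex 480/em 520 nm). Results given as % of control, mean ± SD.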

[2] = tested on: K562; experiment: Downregulation of MMP2 protein expression in human K562 cells assessed as MMP2 negative population at 10 uM after 48 hrs by FITC staining based flow cytometry (reference value: 1.6%)
[3] = tested on: K562; experiment: Induction of apoptosis in human K562 cells assessed as early apoptotic cells at 2.5 uM after 48 hrs by Annexin V-FITC/propidium iodide staining based flow cytometry (reference value: 9.6%); assay type: functional
[4] = target: Neutrophil collagenase (Homo sapiens, UniProt P22894); experiment: Inhibition of recombinant human MMP8 (Phe99 to Gln269 residues) expressed in Escherichia coli using Ac-Pro-Leu-Gly-S-Leu-Leu-Gly-OEt as substrate after 1 hr measured at 1 min time interval for 30 mins by microplate photometric method
Chain of Neutrophil collagenase (P22894 whole entry): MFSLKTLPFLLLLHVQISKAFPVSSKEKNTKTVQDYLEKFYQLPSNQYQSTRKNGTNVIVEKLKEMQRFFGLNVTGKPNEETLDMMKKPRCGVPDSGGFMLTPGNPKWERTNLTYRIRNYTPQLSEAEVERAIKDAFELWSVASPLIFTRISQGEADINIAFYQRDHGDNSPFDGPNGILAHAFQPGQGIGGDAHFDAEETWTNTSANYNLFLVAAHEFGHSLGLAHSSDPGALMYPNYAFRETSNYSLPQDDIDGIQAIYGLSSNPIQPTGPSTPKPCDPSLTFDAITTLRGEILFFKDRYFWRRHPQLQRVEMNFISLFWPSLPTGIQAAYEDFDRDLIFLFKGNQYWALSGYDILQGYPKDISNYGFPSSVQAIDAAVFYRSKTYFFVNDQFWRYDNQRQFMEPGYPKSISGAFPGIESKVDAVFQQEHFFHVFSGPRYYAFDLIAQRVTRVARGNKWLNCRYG
Method in brief: (§2)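 Commercial MMP kits; compound preincubated with enzyme before chromogenic substrate was added. Reactions at 37 °C for 1 h, with at least six inhibitor concentrations in triplicate. Absorbance at 410 nm read every 1 min for 30 min. NNGH used as reference inhibitor. IC50 taken from semi-logarithmic dose-response plots.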

[5] = tested on: K562; experiment: Cell cycle arrest in human K562 cells assessed as accumulation at G1/S-phase at 10 uM after 24 hrs by propidium iodide staining based flow cytometry (reference value: 21.8%)
[6] = tested on: K562; experiment: Induction of apoptosis in human K562 cells assessed as increase in early apoptotic cells at 2.5 to 10 uM after 48 hrs by Annexin V-FITC/propidium iodide staining based flow cytometry relative to control; assay type: functional
[7] = tested on: K562; experiment: Cell cycle arrest in human K562 cells assessed as accumulation at G2/M-phase at 2.5 uM after 24 hrs by propidium iodide staining based flow cytometry (reference value: 35.3%)
[8] = tested on: K562; experiment: Induction of apoptosis in human K562 cells assessed as live cells at 10 uM after 48 hrs by Annexin V-FITC/propidium iodide staining based flow cytometry (reference value: 90.1%); assay type: functional
[9] = tested on: K562; experiment: Downregulation of MMP2 protein expression in human K562 cells assessed as MMP2 negative population at 2.5 uM after 48 hrs by FITC staining based flow cytometry (reference value: 1.6%)
[10] = tested on: A549; experiment: Cytotoxicity against human A549 cells assessed as reduction in cell viability after 48 hrs by MTT assay; assay type: functional, cell-based; details: A549, 48 h
Method in brief: (§3)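 A549, MDA-MB-231, K562, U937 and PBMC (PBMC from healthy donors) seeded at 1×10^3 cells/well and left 24 h, then exposed to compounds for 48 h at 37 °C, 5% CO2. Adherent lines were grown in DMEM, the others in RPMI-1640 with 10% heat-inactivated FBS. MTT read-out; viability expressed as % of untreated control. IC50 taken as the concentration giving 50% viability loss.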

[11] = target: 72 kDa type IV collagenase (Homo sapiens, UniProt P08253); experiment: Inhibition of recombinant human MMP2 (Tyr110 to Asp452 residues) using Ac-Pro-Leu-Gly-S-Leu-Leu-Gly-OEt as substrate after 1 hr measured at 1 min time interval for 30 mins by microplate photometric method; method in brief: as §2
Chain of 72 kDa type IV collagenase (P08253 whole entry): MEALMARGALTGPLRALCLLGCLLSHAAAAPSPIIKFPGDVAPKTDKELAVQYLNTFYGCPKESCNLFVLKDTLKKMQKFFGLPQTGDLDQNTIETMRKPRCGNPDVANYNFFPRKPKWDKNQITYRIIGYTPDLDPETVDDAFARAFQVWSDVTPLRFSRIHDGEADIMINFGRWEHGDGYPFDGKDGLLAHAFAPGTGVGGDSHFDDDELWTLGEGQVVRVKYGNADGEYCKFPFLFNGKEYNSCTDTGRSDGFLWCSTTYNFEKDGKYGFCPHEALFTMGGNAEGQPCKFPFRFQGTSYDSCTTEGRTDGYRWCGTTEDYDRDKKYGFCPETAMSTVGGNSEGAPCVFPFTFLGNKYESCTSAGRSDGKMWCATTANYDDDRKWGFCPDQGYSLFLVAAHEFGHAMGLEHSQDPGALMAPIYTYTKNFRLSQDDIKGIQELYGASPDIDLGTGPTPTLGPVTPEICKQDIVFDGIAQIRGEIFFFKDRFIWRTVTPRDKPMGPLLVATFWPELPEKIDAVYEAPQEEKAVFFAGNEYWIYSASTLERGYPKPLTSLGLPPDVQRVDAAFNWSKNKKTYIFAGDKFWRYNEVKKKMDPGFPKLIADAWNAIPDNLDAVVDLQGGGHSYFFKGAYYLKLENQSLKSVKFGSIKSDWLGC

[12] = target: MMP-2/MMP-9 (Homo sapiens) (UniProt P08253+P14780); experiment: Selectivity ratio of IC50 for recombinant human MMP9 (Phe107 to Pro449 residues) expressed in Escherichia coli to IC50 for recombinant human MMP2 (Tyr110 to Asp452 residues)
[13] = target: Macrophage metalloelastase (Homo sapiens, UniProt P39900); experiment: Inhibition of recombinant human MMP12 (Phe99 to Leu271 residues) expressed in Escherichia coli using Ac-Pro-Leu-Gly-S-Leu-Leu-Gly-OEt as substrate after 1 hr measured at 1 min time interval for 30 mins by microplate photometric method; method in brief: as §2
Chain of Macrophage metalloelastase (P39900 whole entry): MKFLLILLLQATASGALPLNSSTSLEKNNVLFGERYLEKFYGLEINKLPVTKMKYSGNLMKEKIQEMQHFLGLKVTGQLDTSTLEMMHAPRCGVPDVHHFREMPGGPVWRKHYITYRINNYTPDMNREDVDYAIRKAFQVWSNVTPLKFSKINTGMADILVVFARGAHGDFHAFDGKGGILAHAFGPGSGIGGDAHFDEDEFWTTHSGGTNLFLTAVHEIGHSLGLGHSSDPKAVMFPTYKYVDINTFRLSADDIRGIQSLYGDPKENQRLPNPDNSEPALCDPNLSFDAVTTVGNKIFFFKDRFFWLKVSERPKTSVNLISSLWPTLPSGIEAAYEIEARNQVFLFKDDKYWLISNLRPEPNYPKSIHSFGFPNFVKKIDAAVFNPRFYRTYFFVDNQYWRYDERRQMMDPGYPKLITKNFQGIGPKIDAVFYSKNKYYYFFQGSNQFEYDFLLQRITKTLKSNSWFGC

[14] = tested on: K562; experiment: Cell cycle arrest in human K562 cells assessed as accumulation at sub-G1 phase at 10 uM after 48 hrs by propidium iodide staining based flow cytometry (reference value: 1%); assay type: functional
[15] = tested on: K562; experiment: Anti-invasive activity against human K562 cells at 10 uM after 24 hrs by CyQuantGR dye based fluorimetric QCM EC matrix assay relative to control; assay type: functional; details: K562, 24 h; method in brief: as §1
[16] = tested on: K562; experiment: Downregulation of MMP2 protein expression in human K562 cells assessed as MMP2 positive population at 2.5 uM after 48 hrs by FITC staining based flow cytometry (reference value: 98.4%)
[17] = tested on: K562; experiment: Cytotoxicity against human K562 cells assessed as reduction in cell viability after 48 hrs by MTT assay; assay type: functional, cell-based; details: K562, 48 h; method in brief: as §3
[18] = target: Matrix metalloproteinase-9 (Homo sapiens, UniProt P14780); experiment: Inhibition of recombinant human MMP9 (Phe107 to Pro449 residues) expressed in Escherichia coli using Ac-Pro-Leu-Gly-S-Leu-Leu-Gly-OEt as substrate after 1 hr measured at 1 min time interval for 30 mins by microplate photometric method; method in brief: as §2
Chain of Matrix metalloproteinase-9 (P14780 whole entry): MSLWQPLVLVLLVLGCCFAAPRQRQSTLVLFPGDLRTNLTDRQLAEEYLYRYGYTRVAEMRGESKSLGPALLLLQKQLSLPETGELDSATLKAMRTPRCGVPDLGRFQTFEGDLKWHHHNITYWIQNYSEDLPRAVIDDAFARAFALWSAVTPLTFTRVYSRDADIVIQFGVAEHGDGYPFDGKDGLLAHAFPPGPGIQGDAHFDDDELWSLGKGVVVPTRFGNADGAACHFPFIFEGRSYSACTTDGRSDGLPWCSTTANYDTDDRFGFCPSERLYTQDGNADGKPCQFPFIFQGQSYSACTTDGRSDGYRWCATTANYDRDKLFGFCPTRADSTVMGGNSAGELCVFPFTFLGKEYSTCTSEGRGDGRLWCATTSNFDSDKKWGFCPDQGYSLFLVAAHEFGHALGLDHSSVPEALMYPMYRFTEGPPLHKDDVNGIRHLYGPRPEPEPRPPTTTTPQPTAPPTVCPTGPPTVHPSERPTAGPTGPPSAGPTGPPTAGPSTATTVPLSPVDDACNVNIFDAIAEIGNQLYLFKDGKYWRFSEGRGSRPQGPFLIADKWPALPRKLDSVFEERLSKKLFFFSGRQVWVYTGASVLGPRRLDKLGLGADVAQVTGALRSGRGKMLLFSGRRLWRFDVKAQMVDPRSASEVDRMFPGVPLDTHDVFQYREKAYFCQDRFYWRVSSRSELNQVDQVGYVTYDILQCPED

[19] = tested on: K562; experiment: Cell cycle arrest in human K562 cells assessed as accumulation at G2/M-phase at 10 uM after 24 hrs by propidium iodide staining based flow cytometry (reference value: 35.3%)
[20] = tested on: K562; experiment: Downregulation of MMP2 protein expression in human K562 cells assessed as MMP2 negative population at 5 uM after 48 hrs by FITC staining based flow cytometry (reference value: 1.6%)
[21] = tested on: K562; experiment: Induction of apoptosis in human K562 cells assessed as early apoptotic cells at 5 uM after 48 hrs by Annexin V-FITC/propidium iodide staining based flow cytometry (reference value: 9.6%); assay type: functional
[22] = tested on: K562; experiment: Induction of apoptosis in human K562 cells assessed as live cells at 5 uM after 48 hrs by Annexin V-FITC/propidium iodide staining based flow cytometry (reference value: 90.1%); assay type: functional
[23] = tested on: K562; experiment: Cell cycle arrest in human K562 cells assessed as accumulation at G1-phase at 5 uM after 48 hrs by propidium iodide staining based flow cytometry (reference value: 27.5%); assay type: functional
[24] = tested on: K562; experiment: Induction of apoptosis in human K562 cells assessed as increase in late apoptotic cells at 2.5 to 10 uM after 48 hrs by Annexin V-FITC/propidium iodide staining based flow cytometry relative to control; assay type: functional
[25] = tested on: PBMC; experiment: Cytotoxicity against human PBMC assessed as reduction in cell viability after 48 hrs by MTT assay; assay type: cell-based; method in brief: as §3

- IC50 [4]: > 500 µM
- IC50 [11]: 4.8 µM
- Ratio IC50 [12]: 1.42
- IC50 [13]: 493 µM
- IC50 [18]: 6.8 µM
Compound: CCCCCNC(=O)CC[C@H](NS(=O)(=O)c1ccc([N+](=O)[O-])cc1)C(=O)O
- inhibition at 2.5 µM [1]: 12.4%
- Activity [2]: 84.4%
- Activity [3]: 14.3%
- Activity [5]: 14%
- fold change (FC) [6]: <=300
- Activity [7]: 36%
- Activity [8]: 74%
- Activity [9]: 73.7%
- IC50 [10]: 206 µM
- Activity [14]: 4.6%
- inhibition at 10 µM [15]: 24.1%
- Activity [16]: 26.3%
- IC50 [17]: 17.9 µM
- Activity [19]: 23.1%
- Activity [20]: 81.1%
- Activity [21]: 15.4%
- Activity [22]: 76%
- Activity [23]: 33.4%
- fold change (FC) [24]: <=300
- IC50 [25]: > 1000 µM
